Converted amounts (≈) assume the structure as drawn.
Key:
[1] = Ratio of drug level in seminal plasma to blood plasma in human at 100 mg administered every 4 hrs by UPLC-MS/MS analysis; assay type: ADME, cell-free; conditions: male
[2] = Blood plasma protein binding in human treated with 100 mg of efavirenz administered every 4 hrs by ultrafiltration method; assay type: ADME, cell-free; conditions: read-out: PPB (converted)
Procedure, shortened: (§1)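 Ultrafiltration through 10-kDa membrane of 100 μl sample preincubated 1 h at 37°C, centrifuged at 37°C with filtrate collected every 15 min for 45 min and measured by UPLC-MS/MS. Free level at time zero back-extrapolated by linear regression. […]. For blood plasma, metabolites were spiked into blank plasma lots.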

Cytochrome P450 2B6 [3] = biological target: T1, Cytochrome P450 2B6 (Homo sapiens, UniProt P20813); assay: Drug metabolism of the compound assessed as CYP2B6 (unknown origin)-mediated formation of dihydroxylated metabolites with retention time of 1.73 mins at 5 uM by UPLC-MS/MS analysis; assay type: ADME; conditions: 104 s
T1 sequence (P20813 whole entry): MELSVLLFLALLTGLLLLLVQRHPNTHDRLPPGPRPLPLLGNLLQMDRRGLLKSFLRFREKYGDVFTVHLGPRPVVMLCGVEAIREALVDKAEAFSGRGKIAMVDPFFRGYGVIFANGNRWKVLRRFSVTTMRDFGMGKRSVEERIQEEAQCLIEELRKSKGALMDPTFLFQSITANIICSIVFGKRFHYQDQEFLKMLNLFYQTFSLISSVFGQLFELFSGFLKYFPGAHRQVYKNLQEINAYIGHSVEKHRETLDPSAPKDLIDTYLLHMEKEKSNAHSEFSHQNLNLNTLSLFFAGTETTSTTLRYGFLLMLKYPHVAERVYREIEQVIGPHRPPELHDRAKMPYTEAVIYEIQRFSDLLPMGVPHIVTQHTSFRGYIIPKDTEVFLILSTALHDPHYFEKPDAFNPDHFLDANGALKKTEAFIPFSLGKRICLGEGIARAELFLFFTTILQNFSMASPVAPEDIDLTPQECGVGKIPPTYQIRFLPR
Procedure, shortened: (§2)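 cDNA-expressed human CYPs (20 pmol/ml; panel 1A1–3A7) incubated with 5 μM substrate in 100 mM potassium phosphate, pH 7.4. 5-min equilibration at 37°C, then NADPH regenerating system, 60 min at 37°C. Acetonitrile stop, liquid–liquid extraction, UPLC-MS/MS detection of dihydroxylated products. Mean ± SD, n = 3.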

[4] = test system: Human immunodeficiency virus 1; assay: Antiviral activity against HIV1 expressing Env-green fluorescent fusion protein infected in PBMC assessed as inhibition of viral activity after 72 hrs by flow cytometry analysis; assay type: functional, organism-based; conditions: Human immunodeficiency virus 1, 72 h
Procedure, shortened: (§3)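 Activated CD4+ T cells from PBMCs (PHA 0.5 μg/ml, IL-2 100 U/ml, 3 days, 37°C) seeded at 1 × 10^5/well in RPMI + 50% FBS with IL-2. Compound in DMSO (<0.1%) added 3 h before spinoculation with single-round HIV-1 Env-GFP reporter virus. GFP read by flow cytometry after 72 h. Infectivity is fraction unaffected relative to virus-only and no-virus controls.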

[5] = Blood plasma concentration in human treated with 100 mg of efavirenz administered […] by UPLC-MS/MS analysis; assay type: ADME, cell-free
Procedure, shortened: (§4)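 Patient samples (subjects on once-daily EFV regimen; paired plasma/CSF from 13 participants) extracted and total metabolite levels quantified by UPLC-MS/MS. Fluorinated EFV analog used as internal standard. MRM detection, calibrated linear 0.5–500 ng/ml. Values reported as median (IQR).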

Liver microsome [6] = assay: Drug metabolism in human liver microsomes assessed as formation of dihydroxylated metabolites with retention time of 1.56 mins at 20 uM by UPLC-MS/MS analysis; assay type: ADME; conditions: 0.026 h
Procedure, shortened: (§5)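 Substrate at 20 μM with pooled human liver microsomes (1 mg/mL) in 100 mM potassium phosphate, pH 7.4. 5-min equilibration at 37°C, then NADPH regenerating system added, 60 min at 37°C. Stopped with acetonitrile, liquid–liquid extracted (hexane:ethyl acetate), and dihydroxylated products read by UPLC-MS/MS at MRM m/z 346 > 262.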

[7] = Fraction unbound in human seminal plasma treated with 100 mg of efavirenz administered every 4 hrs by ultrafiltration method; assay type: ADME; procedure, shortened: as §1
Cytochrome P450 1A1 [8] = biological target: T2, Cytochrome P450 1A1 (Homo sapiens, UniProt P04798); assay: Drug metabolism of the compound assessed as CYP1A1 (unknown origin)-mediated formation of dihydroxylated metabolites with retention time of 1.73 mins at 5 uM by UPLC-MS/MS analysis; assay type: ADME; conditions: 104 s; procedure, shortened: as §2
T2 sequence (P04798 whole entry): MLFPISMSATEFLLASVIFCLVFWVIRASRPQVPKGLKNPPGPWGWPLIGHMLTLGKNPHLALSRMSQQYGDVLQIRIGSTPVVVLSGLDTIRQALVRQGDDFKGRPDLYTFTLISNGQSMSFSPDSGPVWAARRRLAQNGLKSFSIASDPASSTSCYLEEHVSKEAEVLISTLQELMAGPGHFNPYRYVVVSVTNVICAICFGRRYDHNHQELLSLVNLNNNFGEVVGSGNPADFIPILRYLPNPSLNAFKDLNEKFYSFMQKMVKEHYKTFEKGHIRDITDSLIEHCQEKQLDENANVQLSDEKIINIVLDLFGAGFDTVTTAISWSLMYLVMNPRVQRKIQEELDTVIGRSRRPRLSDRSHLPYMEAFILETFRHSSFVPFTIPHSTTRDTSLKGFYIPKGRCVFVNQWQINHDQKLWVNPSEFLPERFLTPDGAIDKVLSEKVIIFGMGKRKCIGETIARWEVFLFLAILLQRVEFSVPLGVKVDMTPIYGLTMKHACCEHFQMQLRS

Liver microsome [9] = assay: Drug metabolism in human liver microsomes assessed as formation of metabolites with retention time of 1.73 mins at 20 uM by UPLC-MS/MS analysis; assay type: ADME; conditions: 104 s; procedure, shortened: as §5
Cytochrome P450 2B6 [10] = biological target: T1, Cytochrome P450 2B6; assay: Drug metabolism of the compound assessed as CYP2B6 (unknown origin)-mediated formation of dihydroxylated metabolites with retention time of 1.56 mins at 5 uM by UPLC-MS/MS analysis; assay type: ADME; conditions: 0.026 h; procedure, shortened: as §2
[11] = Seminal plasma protein binding in human treated with 100 mg of efavirenz administered every 4 hrs by ultrafiltration method; assay type: ADME, cell-free; conditions: male, read-out: PPB (converted); procedure, shortened: as §1
[12] = Seminal plasma concentration in human treated with 100 mg of efavirenz administered every 4 hrs by UPLC-MS/MS analysis; assay type: ADME, cell-free; conditions: male
Liver microsome [13] = assay: Drug metabolism in human liver microsomes assessed as formation of metabolites with retention time of 1.92 mins at 20 uM by UPLC-MS/MS analysis; assay type: ADME; conditions: 0.032 h; procedure, shortened: as §5
Cytochrome P450 1A1 [14] = biological target: T2, Cytochrome P450 1A1; assay: Drug metabolism of the compound assessed as CYP1A1 (unknown origin)-mediated formation of dihydroxylated metabolites with retention time of 1.56 mins at 5 uM by UPLC-MS/MS analysis; assay type: ADME; conditions: 0.026 h; procedure, shortened: as §2
Cytochrome P450 2B6 [15] = biological target: T1, Cytochrome P450 2B6; assay: Drug metabolism of the compound assessed as CYP2B6 (unknown origin)-mediated formation of metabolites with retention time of 1.92 mins at 5 uM by UPLC-MS/MS analysis; assay type: ADME; conditions: 0.032 h; procedure, shortened: as §2
[16] = Drug level in human cerebrospinal fluid treated with 100 mg of efavirenz administered […] by UPLC-MS/MS analysis; assay type: ADME, tissue-based; conditions: read-out: Drug uptake; procedure, shortened: as §4
Cytochrome P450 2C8 = biological target: T3, Cytochrome P450 2C8 (Homo sapiens, UniProt P10632); assay: Drug metabolism of the compound assessed as CYP2C8 (unknown origin)-mediated formation of dihydroxylated metabolites with retention time of 1.92 mins at 5 uM by UPLC-MS/MS analysis; assay type: ADME; conditions: 0.032 h; procedure, shortened: as §2
T3 sequence (P10632 whole entry): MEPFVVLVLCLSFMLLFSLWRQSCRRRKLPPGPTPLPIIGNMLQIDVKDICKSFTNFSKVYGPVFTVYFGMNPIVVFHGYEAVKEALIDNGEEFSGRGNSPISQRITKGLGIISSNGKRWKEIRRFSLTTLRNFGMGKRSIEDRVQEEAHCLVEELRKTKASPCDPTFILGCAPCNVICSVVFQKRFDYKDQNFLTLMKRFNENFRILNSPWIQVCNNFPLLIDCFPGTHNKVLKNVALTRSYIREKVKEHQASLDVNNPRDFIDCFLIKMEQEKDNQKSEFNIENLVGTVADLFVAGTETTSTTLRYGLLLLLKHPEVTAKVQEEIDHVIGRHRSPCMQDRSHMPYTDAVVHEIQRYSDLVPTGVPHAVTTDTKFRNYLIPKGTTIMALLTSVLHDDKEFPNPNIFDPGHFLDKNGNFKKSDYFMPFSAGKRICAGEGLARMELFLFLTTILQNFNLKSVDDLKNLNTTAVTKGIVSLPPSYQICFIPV

[17] = Ratio of drug level in seminal plasma to blood plasma in human treated with 100 mg of efavirenz administered every 4 hrs by UPLC-MS/MS analysis; assay type: ADME, cell-free; conditions: male
Plasma [18] = assay: Drug metabolism in human seminal plasma assessed as retention time treated with 100 mg of efavirenz administered every 4 hrs by UPLC-MS/MS analysis; assay type: ADME, cell-free
Plasma [19] = assay: Drug metabolism in human seminal plasma assessed as retention time of dihydroxylated metabolites treated with 100 mg of efavirenz administered every 4 hrs by UPLC-MS/MS analysis; assay type: ADME, cell-free
[20] = Seminal plasma protein binding in human at 100 mg administered every 4 hrs by ultrafiltration method; assay type: ADME, cell-free; procedure, shortened: as §1
Plasma [21] = assay: Total blood plasma concentration in human; assay type: ADME, cell-free
[22] = Drug metabolism in human seminal plasma assessed as formation of N- and O-linked glucuronidated metabolite at 100 mg administered every 4 hrs by UPLC-MS/MS analysis; assay type: ADME, cell-free
Plasma [23] = assay: Total seminal plasma concentration in human; assay type: ADME, cell-free
[24] = test system: Human immunodeficiency virus 1; assay: Antiviral activity against HIV1; assay type: functional, organism-based; procedure, shortened: as §3
[25] = Blood plasma protein binding in human at 100 mg administered every 4 hrs by ultrafiltration method; assay type: ADME, cell-free; conditions: read-out: PPB (converted); procedure, shortened: as §1
[26] = Drug level in human cerebrospinal fluid; assay type: ADME, tissue-based; procedure, shortened: as §4
Plasma [27] = assay: Drug metabolism in human blood plasma assessed as formation of N- and O-linked glucuronidated metabolite at 100 mg administered every 4 hrs by UPLC-MS/MS analysis; assay type: ADME, cell-free

| SMILES | fraction unbound at 4 h [2] | IC50 [4] [µg/mL] | concentration [5] [ng/mL] | Cp(f) [7] [ng/mL] | fraction unbound at 4 h [11] | concentration at 4 h [12] [ng/mL] | Drug metabolism (Liver microsome [13]) | Drug metabolism (Cytochrome P450 2B6 [15]) | concentration [16] [ng/mL] | Drug metabolism (Cytochrome P450 2C8) | Kp at 4 h [17] | other results |
| --- | --- | --- | --- | --- | --- | --- | --- | --- | --- | --- | --- | --- |
| O=C1Nc2c(O)cc(Cl)cc2[C@@](C#CC2CC2)(C(F)(F)F)O1 | 0.0003 | 0.0422 (≈ 0.127 µM) | 314 | 10.16 | 0.038 | 358 | metabolite_detected | metabolite_detected | 3.37 |  |  | Kp at 4 h [1]: 145; Drug metabolism (Cytochrome P450 2B6 [3]): metabolite_detected; Drug metabolism (Liver microsome [6]): metabolite_detected; Drug metabolism (Cytochrome P450 1A1 [8]): metabolite_detected; Drug metabolism (Liver microsome [9]): metabolite_detected; Drug metabolism (Cytochrome P450 2B6 [10]): metabolite_detected; Drug metabolism (Cytochrome P450 1A1 [14]): metabolite_detected |
| O=C1Nc2cc(O)c(Cl)cc2[C@@](C#CC2CC2)(C(F)(F)F)O1 | 0.0038 | 0.0447 (≈ 0.135 µM) | 8.84 | 6.55 | 0.619 | 10.2 | metabolite_detected | metabolite_detected |  | metabolite_detected | 188 |  |
| O=C1Nc2c(O)cc(Cl)cc2[C@@](C#CC2(O)CC2)(C(F)(F)F)O1 | 0.0039 | 2.24 (≈ 6.44 µM) | 5.63 | 4.04 | 0.846 | 5.43 |  |  | 0.375 |  | 209 | Retention_time (Plasma [18]): 1.56 min; Retention time (Plasma [19]): 1.56 min |
| O=C1Nc2ccc(Cl)cc2[C@@](C#CC2CC2)(C(F)(F)F)O1 [EFAVIRENZ] |  | 0.00036 (≈ 0.00114 µM) |  |  |  |  | metabolite_detected | metabolite_detected |  | metabolite_detected |  | PPB [20]: 95.1%; Cp (Plasma [21]): 2170 ng/mL; Drug metabolism [22]: metabolite_detected; Cp (Plasma [23]): 95 ng/mL; IC50 [24]: 0.51 ng/mL (≈ 0.00162 µM); fraction unbound at 4 h [25]: 0.0018; Drug uptake [26]: 19 ng/mL; Drug metabolism (Plasma [27]): metabolite_detected |

Source: ChEMBL document CHEMBL3525980, “Compartmentalization and antiviral effect of efavirenz metabolites in blood plasma, seminal plasma, and cerebrospinal fluid” (Drug Metab Dispos, 2013)
